Our source for the nonsense suppression values is the RNAGym collection of RNA variant scans (doi:10.1101/gad.245936.114).

This sample holds only a part of the variants without activity. Bounds are passed on as bounds.

First the molecules themselves.
B1: tRNA (parent)
chain: CUCUCGGUAGCCAAGUUGGUUUAAGGCGCAAGACUUUAAUUUAUCACUACGAAAUCUUGAGAUCGGGCGUUCGACUCGCCCCCGGGAGAUUUUUUCCUCGAGCAA

Variants of B1 are the subject of the series. Put plainly: nonsense suppression (GFP-seq) (ratio to wild type); higher = more function; SUP4oc tRNA, yeast GFP reporter sort-seq. Put shortly: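 Raffinose/galactose medium with 80 mg/L adenine was used to grow yeast carrying genome-integrated tRNA variants (~3% random-mutation library), RFP, and a galactose-driven GFP ochre reporter. Cells went into GFP/RFP bins, which were Illumina-sequenced, and variants with ≥100 reads and ≥30 cells were scored. Nonsense suppression (GFPSEQ) is the per-bin median GFP/RFP weighted by estimated cell share and expressed relative to the unmutated parent tRNA.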
Turning to G10A G32C G88C, the nonsense suppression is ≤ 0.026.

U8A G85U: the nonsense suppression is 0.071.

Turning to A9U G61U, the nonsense suppression worked out at 0.573.

Turning to A9U G61A, the nonsense suppression stood at 0.195.

Turning to A9U G61C, the nonsense suppression stood at 0.197.

A9C C11A C75A: the nonsense suppression was ≤ 0.026.

Turning to G7C G10A C68G, the nonsense suppression is ≤ 0.026.

Take A9C A13G: the nonsense suppression is 0.0462.

Regarding A9C A13C, the nonsense suppression was 1.15.

Take A9U G28C G85A: the nonsense suppression is 0.0603.

Turning to A9G U16G, the nonsense suppression amounted to 0.551.

A9G U16A: the nonsense suppression was 0.845.

Regarding A9U A13U, the nonsense suppression turned out to be 0.819.

Turning to A9G U20G C75G, the nonsense suppression was determined as 0.831.

For G10C C77G, the nonsense suppression was ≤ 0.026.

As for G10C C77U, the nonsense suppression was ≤ 0.026.

Regarding A9C A13U A60U, the nonsense suppression was determined as 1.16.

Consider A9G G61U C75G, for which the nonsense suppression is 1.12.

With G7U G28U U71G C72A G86U, the nonsense suppression was ≤ 0.026.

For the variant A9U C12A A13C C72U C79A, the nonsense suppression is ≤ 0.026.

For the variant G10C C56G U71G, the nonsense suppression was ≤ 0.026.

As to G10A A33C C34U, the nonsense suppression was ≤ 0.026.

For G10A U70C G78C A89C, the nonsense suppression is ≤ 0.026.

In the case of A9U C81U, the nonsense suppression was determined as 0.0272.

On to A9U C81A, for which the nonsense suppression was ≤ 0.026.

G7U C11U C56G: the nonsense suppression was ≤ 0.026.

On to G7U U55C C68U A89C, for which the nonsense suppression was ≤ 0.026.

For U8G C27U, the nonsense suppression was ≤ 0.026.

With A9U G66A, the nonsense suppression came to 0.0305.

With A9G C27U, the nonsense suppression came out at 0.0421.

In the case of A9G C27G, the nonsense suppression was ≤ 0.026.

On to U8A A24C C79G, for which the nonsense suppression was ≤ 0.026.

Consider G7C A14C G61U A74U A87G, for which the nonsense suppression is ≤ 0.026.

For G7U A87U, the nonsense suppression is ≤ 0.026.

Consider G10A A13C, for which the nonsense suppression stood at 0.0618.

As to G7U A13G U17A, the nonsense suppression was ≤ 0.026.

Turning to G10C G15C G32U U63A, the nonsense suppression was ≤ 0.026.

As to A9G U55C, the nonsense suppression came to 0.245.

As for G7U A54U U63C G88U, the nonsense suppression is ≤ 0.026.

Turning to A9G A60G, the nonsense suppression amounted to 0.222.

Turning to A9G A60C, the nonsense suppression was ≤ 0.026.

Take U8A G10A G65A G85U: the nonsense suppression was ≤ 0.026.

As for U8C A24U U71C, the nonsense suppression is ≤ 0.026.

Turning to G7U U21G A23U C79G, the nonsense suppression was ≤ 0.026.

Regarding G7C A60U G61A C82G, the nonsense suppression worked out at 0.0263.

Consider A9G G61U, for which the nonsense suppression worked out at 1.1.

Take A9G G61C: the nonsense suppression came to 1.06.

In the case of A9C G18A A31C A54C A62U G69C G88C, the nonsense suppression is ≤ 0.026.

Take A9G U76A: the nonsense suppression came to 0.103.

For A9C U20G G61U C68U, the nonsense suppression was ≤ 0.026.

Consider G7U G32A A60C A74G, for which the nonsense suppression was ≤ 0.026.

Regarding U8G A13G G61C C68G C82G, the nonsense suppression was ≤ 0.026.

On to A9G G10U, for which the nonsense suppression amounted to 0.0476.

Take A9G G10A: the nonsense suppression was 0.0344.

Take A9U G15A: the nonsense suppression turned out to be 0.0449.

For the variant A9U U20G, the nonsense suppression worked out at 0.12.

Take G7U A30G: the nonsense suppression is ≤ 0.026.

As for A9G U22A U35G, the nonsense suppression was ≤ 0.026.

With A9C U21C A62C C77A, the nonsense suppression is ≤ 0.026.

Regarding A9C U22G, the nonsense suppression is 0.878.

Regarding A9C U22A, the nonsense suppression stood at 0.709.

U8C U16A A30C A54C: the nonsense suppression is ≤ 0.026.

For A9C A31G C68G G86A, the nonsense suppression was ≤ 0.026.

As to G10A G78A, the nonsense suppression turned out to be 0.0314.

With G10A G78U, the nonsense suppression turned out to be 0.0324.

U8C U35G U71A: the nonsense suppression was ≤ 0.026.

As for A9U U55A, the nonsense suppression is ≤ 0.026.

In the case of U8A A14U U20A A74C, the nonsense suppression was ≤ 0.026.

For the variant A9U G78A, the nonsense suppression was 0.0365.

Regarding U8A G26C A31U U55A U71A, the nonsense suppression was ≤ 0.026.

Consider A9G G84A, for which the nonsense suppression amounted to 0.0699.

As for A9G G84U, the nonsense suppression turned out to be 0.0539.

Turning to A9U G25U, the nonsense suppression was ≤ 0.026.

In the case of G10A C27U, the nonsense suppression was ≤ 0.026.

For the variant U8G G88A, the nonsense suppression was 0.228.

On to G7C A31C G32C, for which the nonsense suppression was ≤ 0.026.

In the case of A9G A54U, the nonsense suppression turned out to be 0.196.

With A9G A54C, the nonsense suppression stood at 0.207.

As for U8A G25C U70A, the nonsense suppression is ≤ 0.026.

As to G10A C56U G73A, the nonsense suppression was ≤ 0.026.

G7C U22C G26A: the nonsense suppression is ≤ 0.026.

For the variant A9C U17G, the nonsense suppression amounted to 0.595.

For G7U C82A, the nonsense suppression turned out to be 1.02.

As to A9U A31G, the nonsense suppression turned out to be 0.193.

For the variant G10A U58A A62G U70A, the nonsense suppression is ≤ 0.026.

Turning to A9U U17C, the nonsense suppression came out at 0.128.

Turning to A9U C11G C68A, the nonsense suppression was ≤ 0.026.

For the variant U8C U70G A74C G84C, the nonsense suppression was determined as 0.0541.

As to U8A G61A C72G C81G, the nonsense suppression is ≤ 0.026.

A9U G28A C75U: the nonsense suppression was 0.0978.

Turning to G10C U35A G66C G85U, the nonsense suppression is ≤ 0.026.

U8G A60G: the nonsense suppression is ≤ 0.026.

Consider U8C U63A, for which the nonsense suppression is 0.0619.

For A9U A24G, the nonsense suppression was found to be 0.0422.

As to A9U A74U, the nonsense suppression was determined as 0.106.

A9U A74G: the nonsense suppression stood at 0.0977.

On to A9C A31G, for which the nonsense suppression was found to be 0.857.

In the case of A9U C64U, the nonsense suppression turned out to be 0.0349.

Regarding A9C C75A, the nonsense suppression is 0.938.

Consider A9C C12U A23C A87U, for which the nonsense suppression is ≤ 0.026.

On to A9C C12U, for which the nonsense suppression worked out at 0.186.

With A9G A13C C34G U63A C81G G84A G86U, the nonsense suppression was ≤ 0.026.

In the case of U8A G19C A60G, the nonsense suppression was ≤ 0.026.

Take A9U G86A: the nonsense suppression turned out to be 0.0496.

For the variant A9G G73U, the nonsense suppression was 0.053.

As for A9G G73A, the nonsense suppression was determined as 0.12.

As to G10C C29G C79U, the nonsense suppression is ≤ 0.026.

On to A9U A33G, for which the nonsense suppression worked out at 0.0334.

With A9G C72G U76G G88U, the nonsense suppression was ≤ 0.026.

In the case of U8A U57C A74C G78U G85U A87U, the nonsense suppression was ≤ 0.026.

As to G10A A31C, the nonsense suppression is ≤ 0.026.

Regarding A9G U63C A74U C75U C79U, the nonsense suppression is ≤ 0.026.

Consider A9U A30G, for which the nonsense suppression is 0.0995.

As for G7U G32A A33C C83A A89G, the nonsense suppression was ≤ 0.026.

Regarding G7U U22A, the nonsense suppression is ≤ 0.026.

In the case of A9G C11U G61C, the nonsense suppression was ≤ 0.026.

Take A9G U17C U22C: the nonsense suppression came to 0.133.

With A9U C72G, the nonsense suppression came to 0.0446.

With A9G U16A U55C, the nonsense suppression is 0.188.

As to G7U A54C, the nonsense suppression came out at 0.0394.

Regarding A9U G28U A62G U71G, the nonsense suppression was ≤ 0.026.

Regarding A9U G18C, the nonsense suppression was ≤ 0.026.

Regarding U8A U55G C81G, the nonsense suppression was ≤ 0.026.

For the variant U8C A54C, the nonsense suppression stood at 0.0833.

Regarding G7C U35G A62C, the nonsense suppression was ≤ 0.026.

With G10A C64G, the nonsense suppression was ≤ 0.026.

Turning to A9C G73A, the nonsense suppression was 0.215.

On to G10A A60U C68A, for which the nonsense suppression was ≤ 0.026.

U8A U16G: the nonsense suppression came out at 0.0647.

Consider A9C A87G, for which the nonsense suppression came to 0.649.

For the variant A9G U16C G18U, the nonsense suppression was ≤ 0.026.

On to G10A U63G, for which the nonsense suppression was determined as 0.0314.

As for U8G G67C G85C, the nonsense suppression is ≤ 0.026.

As to A9U A60U, the nonsense suppression came out at 0.0653.

Take A9C G85U: the nonsense suppression was 0.04.

In the case of A9G A30U U58A, the nonsense suppression turned out to be 0.23.

As to G10C U21A, the nonsense suppression is ≤ 0.026.

For the variant G7U U21A G78A C79A, the nonsense suppression was ≤ 0.026.

Take A9G G61A G85A: the nonsense suppression stood at 0.303.

On to A9C C29U, for which the nonsense suppression was determined as 0.751.

For the variant A9C A30U, the nonsense suppression is 0.0886.

For the variant A9C A30G, the nonsense suppression came out at 0.171.

As for G7C U57A, the nonsense suppression is ≤ 0.026.

Consider U8G A13C G28C C64U U70A C72U G84U, for which the nonsense suppression was ≤ 0.026.

Turning to G7U G65A U76A, the nonsense suppression was ≤ 0.026.

For the variant A9C A60U, the nonsense suppression worked out at 0.575.

For A9C A60C, the nonsense suppression is 0.0924.

In the case of A9G A24G, the nonsense suppression came to 0.0517.

As to A9C U20C C75A, the nonsense suppression came to 0.566.

As for G10A A60C G66C G78A, the nonsense suppression is ≤ 0.026.

Regarding G10C C79U, the nonsense suppression was ≤ 0.026.

With G10U A13C, the nonsense suppression was determined as 0.0296.

A9U U35G G73A A74U: the nonsense suppression is ≤ 0.026.

Turning to G10A G32C, the nonsense suppression was ≤ 0.026.

With A9G C12A, the nonsense suppression is ≤ 0.026.

For the variant A9C C68U G78C, the nonsense suppression stood at 0.0334.

As to A9G A30G G61A, the nonsense suppression amounted to 0.291.

With A9G A14G, the nonsense suppression is 0.0311.

For G7U G19U, the nonsense suppression is ≤ 0.026.

With A9C A23G, the nonsense suppression came out at 0.0661.

On to A9G U17C, for which the nonsense suppression was 0.113.

In the case of A9G U17A, the nonsense suppression was found to be 0.92.

As to U8C U21A, the nonsense suppression is ≤ 0.026.

U8C U21G: the nonsense suppression was determined as 0.0903.

Turning to A9U C12U, the nonsense suppression came to 0.29.

On to G10C G15U A33U, for which the nonsense suppression was ≤ 0.026.

Consider G10A C72A C80A, for which the nonsense suppression is ≤ 0.026.
